Experimental data as given in publication PMC10321171 (Virulence, 2023).
≈ marks a conversion by molar mass, not a printed value.

Experiments:
C. albicans [1] = test: Determination of MIC by broth microdilution; format: cell-based; details: Candida albicans, read-out: MICs, strain YEM30, wild-type strain
C. albicans YEM30 [2] = test: Drug resistance development test; format: cell-based, Candida albicans
C. albicans YEM30 [3] = test: G. mellonella-C. albicans infection model; format: in vivo, Galleria mellonella; details: 2 μg/larva, 2 h after infection
How it was run: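 Larvae were infected with 10 μL YEM30 (2 × 10^5 CFU/mL) into the last right foreleg. After 2 h they were injected with 10 μL of test compound (2 μg/larva), fluconazole (2 μg/larva) or PBS, then kept at 37°C in the dark. Death was no response to slight contact; survival was scored daily for 5 days (log-rank test). For fungal burden (40 larvae/group), six larvae/day were homogenized in PBS, serially diluted and plated on YPD.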

C. albicans [4] = details: subinhibitory concentrations; cited from earlier work

## OC(Cn1cncn1)(Cn1cncn1)c1ccc(F)cc1F [FLC, Fluconazole]
C. albicans [1]
  MIC: 1 µg/mL (≈ 3.27 µM)
C. albicans YEM30 [2]; Candida albicans, YEM30, read-out: MIC value after consecutive treatment
  MIC: 8 µg/mL (≈ 26.1 µM)
C. albicans YEM30 [2]; YEM30, consecutive treatment with 1/2 MIC, up to 40 days
  drug resistance development: developed drug resistance after being treated with 1/2 MIC of FLC for 5 days
C. albicans YEM30 [3]
  fungal burden vs control group: greatly reduced the fungal burden
C. albicans YEM30 [3]; 5 days
  survival rate of infected larvae: 73%

## C/C=C/CCCC/C=C/CCCCC(=O)O[C@@H]1[C@@H](O)[C@@]2(CCC(C)C(O)C(C)C/C=C/c3ccccc3)O[C@H](C(=O)O)[C@@](O)(C(=O)O)[C@]1(C(=O)O)O2 (stereo partly drawn) [zaragozic acid B]
C. albicans [4]
  farnesol levels compared to untreated cells: 8–10 folds
